Screens (PubChem)
PTK2B oligo ant: blocks oligomerization of human Pyk2 in cells. Q14289. Q293 cells, Pyk2 FERM NanoBiT luminescence; stronger effect = lower value. z-score (the deposit names both 25 µM and 10 µM). 99,000 compounds, 0.83% hits;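 active = Z-score of -3 or lower, scaled per plate to the spread of control and sample wells; inactive = z-score above -3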;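 also: negative z-score means lost luminescence so less FERM oligomerization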
RORa activator: activators of human nuclear receptor RORA | activation, % at 10 µM | CHO-K1 Gal4-RORA LBD luciferase reporter, luminescence; percent increase over mock-subtracted basal signal | 65,000 compounds, 1.5% hits;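 active = activation above the mean of all tested compounds plus 3 SD, cut at about 49% in these data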;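 also: 0% = DMSO-treated RORA cells and 100% = added signal equal to DMSO minus mock-transfected cells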
SF1 activator: SF-1 (human) activation. Q13285. CHO-K1 Gal4-SF-1 LBD luciferase reporter; % increase over DMSO SF-1-specific signal. AID 522. activation, % at 10 µM. 65,000 compounds, 1.9% hits;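 active = activation above the mean activation of all tested compounds plus 3 SD, cut at about 50% in these data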
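Material: CHO-K1 cells with Gal4–hSF-1 LBD chimera plus Gal4-driven luciferase / Input: 4,000 CHO-K1 cells per well / Incubation: compound exposure 20 h at 37 °C / Signal: luminescence read 15 min after SteadyLite luciferase reagent, after room-temperature equilibration / Read-out: percent activation versus DMSO / Benchmarks: DMSO negative control and −SF1 background wells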
ERa SRC1 pot: ER-alpha (human) coactivator binding potentiation; AID 639; P03372; TR-FRET ERalpha-LBD/SRC-Cy5 coactivator binding, 2 h; 100 = basal binding, no effect; coactivator binding (% of control), % at 25.6 µM; 86,000 compounds, 1.3% hits; in the data active = activity above about 200%;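 also: binding measured in presence of low estradiol as agonist stimulus; 0% = peptide alone without receptor and 100% = receptor with peptide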
Target sequence (P03372 whole entry, looked up, the tested form may be a part): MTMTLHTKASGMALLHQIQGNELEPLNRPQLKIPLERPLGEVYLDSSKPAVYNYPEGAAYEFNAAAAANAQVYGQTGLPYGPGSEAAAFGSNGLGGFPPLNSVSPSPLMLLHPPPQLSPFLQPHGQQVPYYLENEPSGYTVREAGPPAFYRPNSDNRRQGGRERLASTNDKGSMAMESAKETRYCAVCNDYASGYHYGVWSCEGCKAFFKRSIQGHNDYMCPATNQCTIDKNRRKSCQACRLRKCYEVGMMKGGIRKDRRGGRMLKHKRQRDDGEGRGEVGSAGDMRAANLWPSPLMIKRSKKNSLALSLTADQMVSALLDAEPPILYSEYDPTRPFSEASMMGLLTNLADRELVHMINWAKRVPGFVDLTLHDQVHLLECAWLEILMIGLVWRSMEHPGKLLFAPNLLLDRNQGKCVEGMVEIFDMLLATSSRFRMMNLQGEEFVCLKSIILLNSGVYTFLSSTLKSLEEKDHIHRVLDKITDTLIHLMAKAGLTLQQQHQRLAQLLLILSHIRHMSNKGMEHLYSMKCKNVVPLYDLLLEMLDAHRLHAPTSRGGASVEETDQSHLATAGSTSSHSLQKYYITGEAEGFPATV
ERb coact inh: blocks coactivator binding to human estrogen receptor beta; Q92731; TR-FRET ER-beta LBD / SRC1-Cy5 peptide binding; receptor agonist-loaded with 1 µM estradiol; inhibition, % at 25.6 µM; 86,000 compounds, 1.3% hits;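 active = compounds whose percent inhibition of the receptor-coactivator binding signal exceeds about 50% in the single-dose screen, limit read from the data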;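 also: 0% = receptor plus peptide wells without compound and 100% = peptide-only wells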
ERa SRC1 inh: ER-alpha (human) coactivator binding inhibition; TR-FRET ER-alpha LBD / SRC-1 peptide, estradiol-bound; P03372; inhibition, % at 25.6 µM; 86,000 compounds, 1.7% hits; in the data active = inhibition above about 50%;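 also: 0% = receptor plus peptide control and 100% = peptide only without receptor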
An asterisk follows results filed as active; [ ] = another dose, or the depositor's remark. Shown are actives, neighbours in structure and some others; about 4.8% of the full set was active somewhere.

Cn1c(C(=O)NCCN2CCCCCC2)cc2c(=O)n(C)c3ccccc3c21 was read as RORa activator 3.1, SF1 activator -9.9, ERa SRC1 pot 177.6, ERb coact inh 34.8 and ERa SRC1 inh 71.9*[fluorescence artefact?].
For CC(=O)c1cccc(NC(=O)CN(c2ccccc2F)S(C)(=O)=O)c1 the results were PTK2B oligo ant -0.41, ERa SRC1 pot 102.0, ERb coact inh 2.2 and ERa SRC1 inh -2.7.
CC(/C=C/c1ccc(O)cc1)=N/O was read as PTK2B oligo ant -0.33, ERa SRC1 pot 98.7, ERb coact inh -14.1 and ERa SRC1 inh -6.0.
Screening O=C(CSc1nnc2sc3ccccc3n12)c1ccco1 returned PTK2B oligo ant 0.13, RORa activator 17.5, SF1 activator 14.1, ERa SRC1 pot 60.1, ERb coact inh 27.7 and ERa SRC1 inh 44.6.
COc1cccc(NC(=O)CSCc2n[nH]c(=O)[nH]2)c1 was read as PTK2B oligo ant -0.1, RORa activator -11.7, SF1 activator 5.8, ERa SRC1 pot 99.4, ERb coact inh 4.9 and ERa SRC1 inh -1.3.
`Cc1cc2cc(CNC(=O)c3ccc(Br)o3)ccc2n1C` gave RORa activator -3.5, SF1 activator 3.5, ERa SRC1 pot 62.2, ERb coact inh 42.6 and ERa SRC1 inh 74.0*[fluorescence artefact?].
`O=C(O)c1ccc(C(=O)c2ccc3c(c2)C(=O)N(Cc2ccco2)C3=O)cc1` gave PTK2B oligo ant -0.21, RORa activator -9.5, SF1 activator -2.2, ERa SRC1 pot 94.5, ERb coact inh 4.9 and ERa SRC1 inh -4.5.
COc1ccc(C(=O)N2CCCC(c3nc(-c4cccs4)no3)C2)cc1 (configuration not stated) was read as PTK2B oligo ant 0.38, RORa activator 3.1, SF1 activator -4.9, ERa SRC1 pot 105.3, ERb coact inh -6.0 and ERa SRC1 inh 1.3.
`O=S(=O)(NC12CC3CC(CC(C3)C1)C2)c1ccc(F)cc1` gave PTK2B oligo ant -1.53, ERa SRC1 pot 89.6, ERb coact inh 2.7 and ERa SRC1 inh 16.7.
CCOC(=O)c1sc2nc3c(cc2c1N)COC(C)(C)C3 was read as PTK2B oligo ant 0.13, RORa activator 39.2, SF1 activator 53.0*, ERa SRC1 pot 104.0, ERb coact inh -7.1 and ERa SRC1 inh -5.0.
Screening CCc1nc2ccccc2c(=O)n1NC(=O)c1c(O)c2ccccc2[nH]c1=O returned PTK2B oligo ant -0.64, RORa activator -20.2, SF1 activator -6.0, ERa SRC1 pot 272.9*, ERb coact inh 0.2 and ERa SRC1 inh -36.4.
Cc1ccc(C(=O)CC(=O)c2cccc(F)c2)c(O)c1 was read as PTK2B oligo ant -1.19.
`COc1cccc2cc(-c3cn4ccc(C)cc4n3)c(=O)oc12` gave PTK2B oligo ant 0.5, ERa SRC1 pot 60.8, ERb coact inh 52.7*[fluorescence artefact?] and ERa SRC1 inh 73.9*.
For Nc1ccc(Nc2nc(-c3ccncc3)cs2)cc1 the results were PTK2B oligo ant -1.06, ERa SRC1 pot 56.6, ERb coact inh 5.9 and ERa SRC1 inh 22.9.
Screening CN1CCN(c2ccccc2NC(=O)c2cc(Br)ccc2Cl)CC1 returned PTK2B oligo ant 0.42, RORa activator 3.5, SF1 activator -9.9, ERa SRC1 pot 18.1, ERb coact inh 45.4 and ERa SRC1 inh 82.3*[fluorescence artefact?].
CCN1CCN(Cc2ccc(NC(=O)Nc3ccccc3OC)cc2)CC1 was read as RORa activator 48.8*, SF1 activator 29.1, ERa SRC1 pot 120.2, ERb coact inh -3.1 and ERa SRC1 inh 1.8.
For CCN(CC)C(=O)CSc1nc2sc3c(c2c(=O)n1-c1ccc(C)cc1)CC(C)(C)SC3 the results were PTK2B oligo ant -0.58, ERa SRC1 pot 245.8*, ERb coact inh -15.2 and ERa SRC1 inh -16.6.
Cc1cc(-c2ccc(F)cc2)nc2cc(C(N)=O)nn12 was read as PTK2B oligo ant -0.33, RORa activator -10.7, SF1 activator -4.1, ERa SRC1 pot 127.8, ERb coact inh 25.1 and ERa SRC1 inh 28.3.
Screening O=c1nc2s/c(=C\c3ccco3)c(=O)n2nc1Cc1ccc(F)cc1 returned PTK2B oligo ant 1.54, RORa activator 12.6, SF1 activator -20.3, ERa SRC1 pot 3.8, ERb coact inh 88.0* and ERa SRC1 inh 95.8*[fluorescence artefact?].
For Cc1cccc(N2CCN(C(=O)c3cc4c(=O)n(C)c5ccccc5c4n3C)CC2)c1C the results were RORa activator -1.3, SF1 activator -33.8, ERa SRC1 pot 311.8*, ERb coact inh 27.8 and ERa SRC1 inh 14.5.
`CC(C)CNS(=O)(=O)c1ccc(C(=O)Nc2ccc3c(c2)OCCO3)cc1` gave PTK2B oligo ant -1.18, RORa activator 73.2*, SF1 activator 9.0, ERa SRC1 pot 135.0, ERb coact inh -2.4 and ERa SRC1 inh 6.3.
Screening Cc1cc2cc(CNC(=O)c3ccc(S(=O)(=O)N4CCOCC4)cc3)ccc2n1C returned ERa SRC1 pot 275.7*[fluorescence artefact?], ERb coact inh 28.3 and ERa SRC1 inh 1.3.
Screening O=S(=O)(NCCSc1nnnn1-c1ccccc1)c1cccs1 returned PTK2B oligo ant -0.19, RORa activator 22.1, SF1 activator 54.1*, ERa SRC1 pot 94.1, ERb coact inh 3.0 and ERa SRC1 inh 0.2.
`CC(=O)c1c(C)nc2ccc(Cl)cn12` gave PTK2B oligo ant -0.53, ERa SRC1 pot 110.3, ERb coact inh -7.4 and ERa SRC1 inh 7.2.
For CCc1ccccc1Nc1ccc(C(=O)O)cc1N the results were PTK2B oligo ant -0.35, RORa activator 14.9, SF1 activator 59.6*, ERa SRC1 pot 107.7, ERb coact inh 0.6 and ERa SRC1 inh 4.5.
COc1ccc(OCc2nc3ccccc3[nH]2)cc1 was read as PTK2B oligo ant 0, ERa SRC1 pot 85.5, ERb coact inh -10.4 and ERa SRC1 inh -10.3.
`Cc1ccc(-n2nnc3ccccc3c2=O)cc1C` gave PTK2B oligo ant -0.29, RORa activator 27.5, SF1 activator 53.8*, ERa SRC1 pot 102.6, ERb coact inh -0.8 and ERa SRC1 inh -3.8.
O=C(Nc1ccc(-c2nc3ccc(NC(=O)c4cccs4)cc3[nH]2)cc1)c1cccs1 was read as PTK2B oligo ant -0.48, ERa SRC1 pot 107.5, ERb coact inh 55.5* and ERa SRC1 inh 91.4*[fluorescence artefact?].
For Fc1ccc(Cn2nnnc2CN2CCN(C3CCCCC3)CC2)cc1 the results were PTK2B oligo ant 0.19, RORa activator -7.1, SF1 activator -13.1, ERa SRC1 pot 217.6*[fluorescence artefact?], ERb coact inh 0.9 and ERa SRC1 inh -4.3.
